One data set deals with E. faecalis ATCC 29212. The data set is described as follows: MIC by microdilution. It is filed as cell-based. The note with it: Enterococcus faecalis, ATCC29212. Summed up: (§1)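 CLSI broth microdilution in cation-adjusted Mueller Hinton II broth, final inoculum 5 × 10⁵ CFU/mL. Plates incubated at 35 °C and read after 16–20 or 20–24 h depending on species. MIC taken as the lowest concentration with no visible growth. All determinations in triplicate.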
Background: Broth dilution looks for growth in wells or tubes with falling amounts of substance.

Another data set concerns S. aureus NRS100 (COL). The data set is described as follows: MIC by microdilution. The class given is cell-based. The settings on record: Staphylococcus aureus. In a few lines: (§2)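 S. aureus was tested by CLSI broth microdilution in cation-adjusted Mueller Hinton II broth, final inoculum 5 × 10⁵ CFU/mL, 35 °C, read after 16–20 or 20–24 h; oxacillin was tested with 2% NaCl. MIC was the lowest concentration without visible growth, in triplicate. For ATCC 29213, inocula of 5 × 10⁶ and 5 × 10⁷ CFU/mL were also tested.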

In another data set the test system is S. aureus NRS119. The data set is described as follows: MIC by microdilution. The class given is cell-based. The settings on record: Staphylococcus aureus. In a few lines:
as §2

For a further data set, the system named is S. epidermis ATCC 35547. The data set is described as follows: MIC by microdilution. It is filed as cell-based. Summed up: as §1
The subject of a further data set is S. aureus ATCC 29213. The data set is described as follows: MIC by microdilution. It is filed as cell-based. The note with it: Staphylococcus aureus, ATCC29213. In a few lines:
as §2

The subject of another data set is E. faecium NCTC 7171. The data set is described as follows: MIC by microdilution. The class given is cell-based. The settings on record: Enterococcus faecium, NCTC7171. Summed up: as §1
The next data set concerns E. faecalis 99 (Van R). The data set is described as follows: MIC by microdilution. It is filed as cell-based. The note with it: Enterococcus faecalis. In a few lines: as §1
A further data set relates to E. faecalis 201 (Van S). The data set is described as follows: MIC by microdilution. It is filed as cell-based. The settings on record: Enterococcus faecalis. In a few lines:
as §1

For a further data set, the system named is S. aureus VRS2. The data set is described as follows: MIC by microdilution. The note with it: Staphylococcus aureus, MRSA. The class given is cell-based. Summed up: as §2
For data set [1], the system named is S. hemolyticus ATCC 29970. The data set is described as follows: MIC by microdilution. The class given is cell-based. The note with it: Streptococcus pyogenes, ATCC29970.
In another data set the test system is S. aureus ATCC 27660. The data set is described as follows: MIC by microdilution. The settings on record: Staphylococcus aureus, ATCC27660. The class given is cell-based. In a few lines: as §2
Another data set concerns S. oralis ATCC 9811. The data set is described as follows: MIC by microdilution. The settings on record: Streptococcus oralis, ATCC9811. It is filed as cell-based. In a few lines:
(§3)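 Streptococcal MICs came from CLSI broth microdilution in cation-adjusted Mueller Hinton II broth with 5% lysed horse blood. Final inoculum 5 × 10⁵ CFU/mL, incubation at 35 °C, read after 16–20 or 20–24 h depending on species. MIC was the lowest concentration without visible growth, determined in triplicate.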

For a further data set, the system named is S. aureus NRS120. The data set is described as follows: MIC by microdilution. The class given is cell-based. The settings on record: Staphylococcus aureus. In a few lines: as §2
A further data set deals with E. faecium 106 (Van R). The data set is described as follows: MIC by microdilution. The class given is cell-based. The settings on record: Enterococcus faecium. Summed up:
as §1

Another data set concerns S. pyogenes ATCC 49399. The data set is described as follows: MIC by microdilution. The note with it: Streptococcus pyogenes, ATCC49399. The class given is cell-based. Summed up:
as §3

Data set [2] concerns E. faecium 119–39A (Van S). The data set is described as follows: MIC by microdilution. It is filed as cell-based. The note with it: Enterococcus faecium. In a few lines:
as §1

A further data set has as its system S. aureus VRS1. The data set is described as follows: MIC by microdilution. The note with it: Staphylococcus aureus, MRSA. It is filed as cell-based. Summed up:
as §2

The target of data set [3] is purified recombinant PBP2a (Staphylococcus aureus, UniProt P07944). The data set is described as follows: Continuous spectrophotometric PBP2a inhibition assay with nitrocefin. The class given is biochemical, MRSA.
Sequence of purified recombinant PBP2a (P07944 whole entry): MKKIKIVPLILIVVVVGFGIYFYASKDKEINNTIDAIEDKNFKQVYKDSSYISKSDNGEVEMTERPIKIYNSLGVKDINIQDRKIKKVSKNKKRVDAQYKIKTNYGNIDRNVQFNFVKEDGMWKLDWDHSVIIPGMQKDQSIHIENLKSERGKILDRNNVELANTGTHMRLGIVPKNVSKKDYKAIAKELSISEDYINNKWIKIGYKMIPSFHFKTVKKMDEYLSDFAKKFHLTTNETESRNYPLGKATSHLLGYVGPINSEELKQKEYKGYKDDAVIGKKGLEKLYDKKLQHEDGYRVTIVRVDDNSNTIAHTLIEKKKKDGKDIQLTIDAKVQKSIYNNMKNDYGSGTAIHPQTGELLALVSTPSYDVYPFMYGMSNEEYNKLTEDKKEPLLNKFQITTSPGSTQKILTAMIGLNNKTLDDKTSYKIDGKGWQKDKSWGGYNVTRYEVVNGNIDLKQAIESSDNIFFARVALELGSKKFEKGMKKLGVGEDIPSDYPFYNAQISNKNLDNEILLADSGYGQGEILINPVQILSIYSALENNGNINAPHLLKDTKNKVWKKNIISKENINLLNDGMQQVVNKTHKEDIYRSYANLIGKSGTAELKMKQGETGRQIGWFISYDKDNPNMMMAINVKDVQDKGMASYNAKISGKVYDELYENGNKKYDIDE
The next data set is described as follows: Hemolysis assay. It is filed as cell-based, horse. The note with it: horse, washed red blood cells from horse whole blood.
A further data set in a line: Pharmacokinetics in mice. It is filed as in vivo. The settings on record: for volume of distribution (in words): single 50 mg/kg iv. In a few lines:
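Female ICR mice received a single 50 mg/kg dose, either iv in 10% DMSO/25% Tween-80/65% water or po by gavage (n = 3 per time point). Terminal blood was taken at 2 min–24 h after iv and 0.5–48 h after po, then centrifuged for plasma. Plasma was precipitated with acetonitrile containing internal standard and analysed by C18 UPLC-ESI(+)-MRM against calibration curves in blank mouse plasma.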

A further data set has as its system red blood cells. The data set is described as follows: Hemolysis assay. The class given is cell-based, horse. The settings on record: horse RBCs, 37 °C, 1 h; 3% values at 64 μg/mL (32-fold above the MIC).
The mark [4] stands for this setting: ICR, mouse, plasma, iv, 50 mg/kg.
Where [5] appears, read: female, ICR, mouse, plasma, po, 50 mg/kg.

≈ marks a conversion by molar mass, not a printed value.

This is an account of results in paper PMC3985699 (Journal of the American Chemical Society, 2014).

In general, MIC refers to the lowest concentration found to suppress growth. Read a high MIC as weaker potency. As to `CC(=O)NC[C@H]1CN(c2ccc(N3CCOCC3)c(F)c2)C(=O)O1` [linezolid, reference compound], the MIC against E. faecalis ATCC 29212 amounted to 2 µg/mL (≈ 5.93 µM); in the data set with S. aureus NRS100 (COL), 2 µg/mL (≈ 5.93 µM); against S. aureus NRS119, 32 µg/mL (≈ 94.9 µM); against S. epidermis ATCC 35547 it was 1 µg/mL (≈ 2.96 µM); against S. aureus ATCC 29213, 4 µg/mL (≈ 11.9 µM); against E. faecium NCTC 7171, 2 µg/mL (≈ 5.93 µM). The MIC was 1 µg/mL (≈ 2.96 µM) in the data set on E. faecalis 99 (Van R); 2 µg/mL (≈ 5.93 µM) in the data set with E. faecalis 201 (Van S); 2 µg/mL (≈ 5.93 µM) with S. aureus VRS2; 2 µg/mL (≈ 5.93 µM) in data set [1]; 2 µg/mL (≈ 5.93 µM) in the data set on S. aureus ATCC 27660; 1 µg/mL (≈ 2.96 µM) in the data set on S. oralis ATCC 9811. Further, the minimal inhibitory concentration (MIC) against S. aureus NRS120 is 32 µg/mL (≈ 94.9 µM); with E. faecium 106 (Van R), 1 µg/mL (≈ 2.96 µM); against S. pyogenes ATCC 49399 it was 1 µg/mL (≈ 2.96 µM); in [2], 2 µg/mL (≈ 5.93 µM); with S. aureus VRS1 it was 2 µg/mL (≈ 5.93 µM).

Broadly, the IC50 is the concentration that gives 50% inhibition. The AUC(0-inf) is the area under the concentration-time curve extrapolated to infinity. Lower therefore signals low exposure. What is called Vd is the apparent volume that relates the amount in the body to the concentration in plasma or blood. A high value points to extensive tissue distribution. The term clearance denotes the volume of plasma or blood freed of the substance per unit of time. Read a high clearance as a high capacity for elimination. Regarding `Oc1ccc(-c2nc(-c3ccc(Oc4ccccc4)cc3)no2)cc1` [Compound 2, 4-(3-(4-Phenoxyphenyl)-1,2,4-oxadiazol-5-yl)phenol], the IC50 in [3] is 12.1 µM. For the same molecule, the MIC with E. faecalis ATCC 29212 stood at 2 µg/mL (≈ 6.05 µM); with S. aureus NRS100 (COL), 2 µg/mL (≈ 6.05 µM); against S. aureus NRS119, 2 µg/mL (≈ 6.05 µM); against S. epidermis ATCC 35547, 2 µg/mL (≈ 6.05 µM); in the data set on S. aureus ATCC 29213, 2 µg/mL (≈ 6.05 µM); in the data set with E. faecium NCTC 7171 it was 1 µg/mL (≈ 3.03 µM). Moreover, the MIC against E. faecalis 201 (Van S) was 2 µg/mL (≈ 6.05 µM); against S. aureus VRS2, 2 µg/mL (≈ 6.05 µM); in [1], 2 µg/mL (≈ 6.05 µM); against S. aureus ATCC 27660, 2 µg/mL (≈ 6.05 µM); against S. oralis ATCC 9811 it was 32 µg/mL (≈ 96.9 µM); against S. aureus NRS120 it was 2 µg/mL (≈ 6.05 µM). Besides, the MIC with E. faecium 106 (Van R) was found to be 2 µg/mL (≈ 6.05 µM); in the data set on S. pyogenes ATCC 49399, 32 µg/mL (≈ 96.9 µM); in [2], 1 µg/mL (≈ 3.03 µM); against S. aureus VRS1, 2 µg/mL (≈ 6.05 µM). In the data set “Hemolysis assay”, the hemolysis at 1 h, 64 μg/mL is 3%. For the same molecule, in “Pharmacokinetics in mice” (setting [4]), the AUC(0-inf) was 23 µg·h/mL. In addition, the Vd in the data set “Pharmacokinetics in mice” (setting [4]) is 0.86 L/kg. Besides, the clearance in “Pharmacokinetics in mice” (setting [4]) amounted to 36.2 mL/min/kg. Besides, the “volume of distribution (in words)” value in the data set “Pharmacokinetics in mice” (mice) is given as “large volume of distribution”.

Turning to `CN[C@H](CC(C)C)C(=O)N[C@H]1C(=O)N[C@@H](CC(N)=O)C(=O)N[C@H]2C(=O)N[C@H]3C(=O)N[C@H](C(=O)N[C@H](C(=O)O)c4cc(O)cc(O)c4-c4cc3ccc4O)[C@H](O)c3ccc(c(Cl)c3)Oc3cc2cc(c3O[C@@H]2O[C@H](CO)[C@@H](O)[C@H](O)[C@H]2O[C@H]2C[C@](C)(N)[C@H](O)[C@H](C)O2)Oc2ccc(cc2Cl)[C@H]1O` [vancomycin, reference compound], the MIC came out at 2 µg/mL (≈ 1.38 µM) in the data set with E. faecalis ATCC 29212; 2 µg/mL (≈ 1.38 µM) against S. aureus NRS100 (COL); 2 µg/mL (≈ 1.38 µM) with S. aureus NRS119; 16 µg/mL (≈ 11 µM) in the data set with S. epidermis ATCC 35547; 0.5 µg/mL (≈ 0.345 µM) against E. faecium NCTC 7171; 128 µg/mL (≈ 88.3 µM) in the data set on E. faecalis 99 (Van R). In addition, the MIC against E. faecalis 201 (Van S) worked out at 1 µg/mL (≈ 0.69 µM); against S. aureus VRS2 it was 64 µg/mL (≈ 44.2 µM); in [1] it was 2 µg/mL (≈ 1.38 µM); against S. aureus ATCC 27660 it was 1 µg/mL (≈ 0.69 µM); against S. oralis ATCC 9811, 0.5 µg/mL (≈ 0.345 µM); against S. aureus NRS120, 2 µg/mL (≈ 1.38 µM). The MIC with E. faecium 106 (Van R) amounted to 256 µg/mL (≈ 177 µM); in the data set with S. pyogenes ATCC 49399, 0.6 µg/mL (≈ 0.414 µM); in [2] it was 0.5 µg/mL (≈ 0.345 µM); in the data set on S. aureus VRS1, 512 µg/mL (≈ 353 µM).

As usually defined, the Cmax is the highest concentration seen after dosing. The term Tmax denotes the time from dosing to the highest level. With `Nc1ccc(-c2nc(-c3ccc(Oc4ccc(C(F)(F)F)cc4)cc3)no2)cc1` [Compound 4, 4-(3-(4-(4-(Trifluoromethyl)phenoxy)phenyl)-1,2,4-oxadiazol-5-yl)aniline], the MIC with E. faecalis ATCC 29212, in the data set with S. aureus NRS100 (COL), against S. aureus NRS119, in the data set on S. epidermis ATCC 35547, with S. aureus ATCC 29213 and in the data set on E. faecium NCTC 7171 was 2 µg/mL (≈ 5.03 µM) throughout. The MIC against E. faecalis 99 (Van R) is 2 µg/mL (≈ 5.03 µM); with E. faecalis 201 (Van S) it was > 32 µg/mL; in the data set on S. aureus VRS2 it was 2 µg/mL (≈ 5.03 µM); in [1], 4 µg/mL (≈ 10.1 µM); against S. aureus ATCC 27660, 2 µg/mL (≈ 5.03 µM); in the data set with S. oralis ATCC 9811 it was 32 µg/mL (≈ 80.5 µM). The MIC was 2 µg/mL (≈ 5.03 µM) against S. aureus NRS120; 2 µg/mL (≈ 5.03 µM) in the data set with E. faecium 106 (Van R); 32 µg/mL (≈ 80.5 µM) against S. pyogenes ATCC 49399; 1 µg/mL (≈ 2.52 µM) in [2]; 2 µg/mL (≈ 5.03 µM) against S. aureus VRS1. In the data set with red blood cells, the “hemolysis of red blood cells” value was “not hemolytic at all”. Besides, the AUC(0-inf) was 153 µg·h/mL in the data set “Pharmacokinetics in mice” (setting [4]) and 154 µg·h/mL in “Pharmacokinetics in mice” (setting [5]). In “Pharmacokinetics in mice” (setting [4]), the Vd stood at 0.72 L/kg. Further, the clearance in “Pharmacokinetics in mice” (setting [4]) stood at 5.4 mL/min/kg. This molecule returned a Cmax in the data set “Pharmacokinetics in mice” (setting [5]) of 10000 ng/mL. The Tmax in the data set “Pharmacokinetics in mice” (setting [5]) worked out at 2 h. In addition, the “higher systemic exposure relative to comparator compound” value in “Pharmacokinetics in mice” (mice, 50 mg/kg iv, compound 3 vs compound 2, compound 4 vs compound 3) came to 3.5 fold. In addition, the “volume of distribution (in words)” value in “Pharmacokinetics in mice” (mice) is on record as “large volume of distribution”.
